# High-throughput results (PubChem)
# Arrestin-AP2 inh: blocks beta-arrestin peptide binding to AP2 adaptin. FITC-arrestin peptide / GST-AP2 beads, flow cytometry; AP2 beta2 appendage carries R879A mutation. inhibition, % at 10 µM. 340,000 compounds, 0.31% hits;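 active = inhibition above a set limit, near 3 SD of compounds lacking own fluorescence, cut at about 54% in these data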;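 also: plate controls were DMSO wells for no effect and 5 µM unlabelled arrestin peptide for full effect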
#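 Material – AP2 appendage R879A on GSH beads · Buffer or medium – PBS with 0.05% Tween 20 and 0.1% BSA · Probe or stimulus – fluorescein-tagged arrestin peptide at 50 nM final · Incubation – compound with beads 12 min RT, then probe 1 h RT · Detection – high-throughput flow cytometry of beads, ex 488, em 535 nm · Evaluation – percent response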
# CAL PDZ FP-1: human CAL PDZ-peptide interaction inhibition. Q9HD26. purified CAL PDZ, TMR-peptide fluorescence polarization, 1 h. inhibition, % at 20 µM. 330,000 compounds, 0.02% hits;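 active = highest replicate inhibition of at least 40%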;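 also: plate controls were DMSO neutral control wells for no effect and unlabeled competitor peptide control wells for full effect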
#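 System: tagged CAL PDZ domain. Schedule: 1 h room-temperature incubation prior to read. Signal: fluorescence polarization (mP). Measure: percent inhibition from loss of millipolarization.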
# DDE Tn7 FP inh: DD(E)-Tn7 binding inhibition, primary FP screen | FP displacement of FITC-Tn7 peptide from fibrin DD(E); 0% = median of compound wells per plate | inhibition, % at 8.3 µM | 370,000 compounds, 0.13% hits | AID 720508;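 active = inhibition above the mean of compounds falling within the control limits plus 3 SD of them, cut at about 14% in these data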;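 also: 0% = plate median of compound wells and 100% = 10 µM Aha-Tn7 peptide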
#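 system = human fibrin DD(E) protein | quantity = DD(E) 2 µM final | medium = Tris/NaCl/CaCl2 buffer, pH 7.8 | also added = labelled Tn7 tracer, 0.1 µM | compound dosing = single point at 8.3 µM | timing = compound with protein 10 min, then 3 h after probe, room temperature | signal = FP measurement | benchmarks = Aha-Tn7 high control | repeats = one replicate per compound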
# DDE Tn6 FP inh: inhibitors of Tn6 peptide binding to human fibrin DD(E). Fibrin DD(E) TRITC-Tn6 fluorescence polarization displacement. inhibition, % at 8.3 µM. 370,000 compounds, 0.21% hits. AID 720509;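 active = inhibition above a per-campaign cutoff: mean of compounds within control limits plus 3 SD, cut at about 15% in these data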;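 also: 0% = median of all compound wells on the plate and 100% = blocking peptide control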
# CAL PDZ FP-2: inhibitors of human CAL PDZ peptide binding | Q9HD26 | 300,000 compounds, 0.92% hits | inhibition, % at 24.9 µM | purified CAL PDZ, TMR-peptide fluorescence polarization, 1 h | AID 602252;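 active = mean inhibition of at least 30% with at least half of replicates also reaching 30%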;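 also: 0% = DMSO neutral control and 100% = excess unlabeled competitor peptide PRC23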
# Arr-AP2 CP1: human beta-arrestin and AP2 interaction inhibition, cherry pick; shares compounds with Arrestin-AP2 inh; GST-AP2 beads, FITC arrestin peptide binding, flow cytometry; GST-fused beta2-adaptin appendage, R879A mutant; inhibition, % at 10 µM; 1,300 compounds, 2% hits; AID 504908;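 active = inhibition above a set limit, roughly 3 SD of non-fluorescent compound noise, cut at about 38% in these data; inactive = inhibition at or below that limit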;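 also: loss of bead fluorescence from 50 nM FITC arrestin peptide bound to appendage; 0% = negative control wells and 100% = excess unlabelled arrestin peptide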
# GST-FITC bead: GST-GSH bead binding interference, counter-screen | shares compounds with Arrestin-AP2 inh | GST-fluorescein binding to GSH beads, fluorescence | inhibition, % at 10 µM | 1,300 compounds, 2% hits | AID 588338;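 active = inhibition above 50%, about 3 SD of the inhibition seen with non-fluorescent compounds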;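 also: fluorescein maleimide labelled GST captured on 4 micron glutathione beads; higher means more loss of bead fluorescence from quenching or blocked binding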
# * hit, by the source's call; nt = no result shown. Compounds with a hit are over-represented: about 1.4% of the library has one in this group of screens.
SMILES,Arrestin-AP2 inh,CAL PDZ FP-1,DDE Tn7 FP inh,DDE Tn6 FP inh,CAL PDZ FP-2,Arr-AP2 CP1,GST-FITC bead
O=C(/C=C/c1cccs1)Nc1cccnc1,56*,-1,-4,1,2,2,0
CCCC1CCC2(CC1)CCC2OC(=O)Nc1c(OC)cccc1OC (stereo not given),nt,nt,7,0,nt,nt,nt
O=S1(=O)CCOCC(CO)N1Cc1cccc(Br)c1 (stereo not given),nt,nt,4,-5,nt,nt,nt
Cc1no[n+]([O-])c1COc1cccc(/C=C2\N=C(c3ccccc3)OC2=O)c1,68*,-3,3,3,-2,4,-7
CC(=O)c1ccc(N2CCN(C(=O)c3ccc(S(=O)(=O)NCc4ccco4)cc3)CC2)cc1,-9,-2,1,1,nt,3,-5
O=C1c2ccccc2C(=O)N1c1cccc2cccnc12,58*,-2,-4,-1,-1,-4,-5
CC(C)(C)N1Cc2nnn(Cc3ccccc3)c2-c2cc(N3CCCCC3)ccc2S1(=O)=O,nt,nt,4,-1,nt,nt,nt
CCCS(=O)(=O)c1nc(S(=O)(=O)c2ccc(C)cc2)c(N2CCC(C(N)=O)CC2)s1,61*,-2,1,4,-3,-4,-6
CC(C)(C)C(=O)NC(=S)Nc1ccc(S(=O)(=O)Nc2nccs2)cc1,8,0,3,-1,4,nt,nt
C=CCOC(=O)C(CO)NC(=O)CCCC(=O)O (stereo not given),nt,nt,-7,4,nt,nt,nt
C[C@@H](C(=O)Nc1ccc2c(c1)OCO2)n1c(=O)[nH]c2ccccc2c1=O,4,-1,-6,-3,2,-3,-4
Cc1cc(C)n2[nH]c(=O)c(N=Nc3cccc(Cl)c3)c2n1,90*,1,7,-5,-2,2,-5
COc1ccc(Cl)cc1NC(=O)COC(=O)C1CC(=O)N(Cc2ccccc2)C1 (stereo not given),58*,1,6,8,-4,5,1
COc1ccc(NC(=O)c2ccc(=O)[nH]c2)cc1S(=O)(=O)N1CCOCC1,39,-3,3,-1,3,3,-6
CCOc1cc(CNc2ccc(N3CCCC3)cc2)cc(Cl)c1OC,55*,-2,2,12,-2,2,13
COc1ccc(CNC(=O)Cn2cc([N+](=O)[O-])cn2)cc1,53,-1,-1,6,nt,nt,nt
Cc1[nH]nc(Nc2ccccc2)c1[N+](=O)[O-],12,-1,2,0,-3,nt,nt
CN(Cc1nc2ccccc2c(=O)[nH]1)C(=O)c1cc2c(s1)CCCCC2,-6,-1,1,1,-5,nt,nt
COc1cc(NC(=S)NC(C)=O)ccc1NC(=O)C(C)C,9,-3,-4,-3,nt,nt,nt
C[C@H]1CCCN1c1ccc2c(c1)O[C@H]1CCN(C1)S2(=O)=O,nt,nt,4,-1,nt,nt,nt
O=C(Nc1ccc(Br)cc1)Nc1cnccn1,15,-2,-2,-1,-7,-5,nt
Cc1ccc(C)c(NC(=O)/C(C#N)=C/c2cn(CC(=O)NCc3ccco3)c3ccccc23)c1,-6,-1,0,0,44*,nt,nt
O=C(Nc1ccc(F)cc1)N(CCCN1CCOCC1)Cc1cc2cc3c(cc2[nH]c1=O)OCO3,68*,-2,5,-11,-3,-7,-6
COc1ccc(-c2noc(CN(C(=O)c3ccc4c(c3)OCO4)C(C)C)n2)cc1OC,60*,-2,-1,-1,-5,-9,-10
Cn1nc(C(=O)Nc2ccc(Cl)c(S(=O)(=O)N3CCOCC3)c2)c2ccccc2c1=O,-4,-2,1,0,0,nt,nt
SMILES,Arrestin-AP2 inh,CAL PDZ FP-1,DDE Tn7 FP inh,DDE Tn6 FP inh,CAL PDZ FP-2,Arr-AP2 CP1,GST-FITC bead
CC(OC(=O)c1nn(C(C)C)c(=O)c2ccccc12)C(=O)Nc1ncc(Cl)cc1Cl (stereo not given),61*,-1,3,-6,0,-9,1
COC(=O)Cc1ccc(NC(=S)N2CCCCC2C)cc1 (stereo not given),57*,-2,1,2,-2,-10,3
CCOC(=O)N1CCN(C(=O)C[C@H]2C(=O)N(CCCOC)C3=CCCCC[C@]32C(=O)OC)CC1,nt,nt,1,-4,nt,nt,nt
CCS(=O)(=O)Nc1ccc2c(c1)C(=O)N(C)[C@@H]1CC[C@H](CC(=O)NCCOC)O[C@H]1CO2,nt,nt,-6,-8,nt,nt,nt
CN(C)S(=O)(=O)c1ccc(NC(=O)C2CCCN(C(=O)c3ccc(Cl)cc3)C2)cc1 (stereo not given),56*,-2,4,7,-4,-2,-5
Cc1ccc(S(=O)(=O)N2CCC(C(=O)N3CCC3)CC2)cc1,54*,1,-5,7,-3,5,-3
CCN1CCN(c2nc(N)c([N+](=O)[O-])c(Nc3cccc(C)c3)n2)CC1,0,-3,3,2,-2,nt,nt
c1ccc2c(c1)c1ccccc1n2CN1CCOCC1,83*,0,7,-2,0,-1,-9
Cc1ccc(N2C(=O)NC(NC(=O)C(C)(C)C)(C(F)(F)F)C2=O)cc1C (stereo not given),56*,0,-1,-8,-3,-2,2
COc1cccc(C(=O)Nc2cc3c(cc2N2CCOCC2)n(C)c(=O)n3C)c1,8,-1,-1,2,nt,6,-5
Cn1c(N)c(C(=O)COC(=O)c2ccc(OC(F)F)cc2)c(=O)n(C)c1=O,16,-2,8,-7,2,0,-1
CCN(CC)c1ccc(NS(=O)(=O)c2ccc(-c3ccc(=O)[nH]n3)o2)c(C)c1,57*,-2,6,-8,-2,2,6
CCc1ccc(OC2=NS(=O)(=O)c3ccccc32)cc1,2,0,-3,6,nt,nt,nt
Cc1ccc(S(=O)(=O)NCc2ccccc2)cc1,56*,-9,4,5,-4,-4,-5
C[C@@H]1ON(C)[C@H]2C[C@H]3c4cc(-c5cccc(Cl)c5)ccc4CCN3C[C@@H]12,nt,nt,2,-2,nt,nt,nt
O=C(CCNC(=O)c1ccc(Cl)cc1)NCCC1=CCCCC1,64*,-2,-13,0,-1,-10,-4
COC(=O)[C@]12C[C@H](CC(=O)NCCCCc3ccccc3)C(=O)N(CCC3=CCCCC3)C1=C[C@H](C(C)C)O[C@@H]2C1CC1,nt,nt,-2,5,nt,nt,nt
Cc1ccc(S(=O)(=O)N2CCCC(C(=O)NC3CCCC3)C2)cc1Cl (stereo not given),57*,-3,-6,-4,-6,-10,0
COCCCN1C(=O)[C@H](CC(=O)N2CCC(c3ccccc3)CC2)[C@]2(C(=O)OC)CCCCC=C12,nt,nt,1,3,nt,nt,nt
